Assay results as given in ChEMBL document CHEMBL4033676, “Design, synthesis and biological evaluation of 3,4-dihydro-2(1H)-quinoline-O-alkylamine derivatives as new multipotent cholinesterase/monoamine oxidase inhibitors for the treatment of Alzheimer's disease” (Bioorg Med Chem, 2017).

Assays:
Rattus norvegicus = organism: Rattus norvegicus; test: Selectivity index, ratio of IC50 for rat serum BuChE to IC50 for 5% rat cortex homogenate AChE
Acetylcholinesterase [1] = target: Acetylcholinesterase (Electrophorus electricus, UniProt O42275); test: Inhibition of electric eel AChE using acetylthiocholine chloride as substrate after 15 mins by Ellman's method
Cholinesterase = Cholinesterase (Equus caballus, UniProt P81908); test: Inhibition of equine serum BuChE using butyrylthiocholine chloride as substrate after 15 mins by Ellman's method
Summary of the method: (§1)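 Ellman assay. Equine serum or rat serum BuChE pre-incubated with test compound at various concentrations (DMSO <1%) in 0.1 M phosphate buffer pH 8.0 for 15 min at 37°C. DTNB (0.2%) added, absorbance read at 412 nm. Inhibition % = (1−Ai/Ac)×100. IC50 is the mean of three independent experiments, each run in triplicate.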

Acetylcholinesterase [2] = target: T1, Acetylcholinesterase (Rattus norvegicus, UniProt P37136)
T1 sequence (P37136 whole entry): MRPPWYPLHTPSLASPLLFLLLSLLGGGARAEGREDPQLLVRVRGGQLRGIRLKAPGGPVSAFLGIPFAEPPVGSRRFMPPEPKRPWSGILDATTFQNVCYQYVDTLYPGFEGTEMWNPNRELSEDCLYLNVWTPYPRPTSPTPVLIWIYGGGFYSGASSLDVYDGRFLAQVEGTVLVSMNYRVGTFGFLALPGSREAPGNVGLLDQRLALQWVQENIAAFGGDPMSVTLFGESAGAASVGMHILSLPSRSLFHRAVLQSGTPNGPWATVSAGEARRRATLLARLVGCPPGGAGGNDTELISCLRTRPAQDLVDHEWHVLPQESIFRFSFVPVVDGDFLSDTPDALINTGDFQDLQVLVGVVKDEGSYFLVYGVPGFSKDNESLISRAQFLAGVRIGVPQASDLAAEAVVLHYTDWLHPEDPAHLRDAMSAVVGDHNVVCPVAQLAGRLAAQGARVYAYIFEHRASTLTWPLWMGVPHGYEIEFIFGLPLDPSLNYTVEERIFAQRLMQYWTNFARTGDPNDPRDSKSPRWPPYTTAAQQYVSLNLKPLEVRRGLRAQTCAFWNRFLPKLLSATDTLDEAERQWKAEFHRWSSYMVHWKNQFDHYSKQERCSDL

[3] = Inhibition of rat serum BuChE using butyrylthiocholine chloride as substrate after 15 mins by Ellman's method; summary of the method: as §1
[4] = Selectivity index, ratio of IC50 for equine serum BuChE to IC50 for electric eel AChE
[5] = target: T2, Amine oxidase [flavin-containing] A (Homo sapiens, UniProt P21397); test: Inhibition of recombinant human MAO-A expressed in baculovirus infected BTI insect cells using kynuramine as substrate after 30 mins by fluorescence assay
T2 sequence (P21397 whole entry): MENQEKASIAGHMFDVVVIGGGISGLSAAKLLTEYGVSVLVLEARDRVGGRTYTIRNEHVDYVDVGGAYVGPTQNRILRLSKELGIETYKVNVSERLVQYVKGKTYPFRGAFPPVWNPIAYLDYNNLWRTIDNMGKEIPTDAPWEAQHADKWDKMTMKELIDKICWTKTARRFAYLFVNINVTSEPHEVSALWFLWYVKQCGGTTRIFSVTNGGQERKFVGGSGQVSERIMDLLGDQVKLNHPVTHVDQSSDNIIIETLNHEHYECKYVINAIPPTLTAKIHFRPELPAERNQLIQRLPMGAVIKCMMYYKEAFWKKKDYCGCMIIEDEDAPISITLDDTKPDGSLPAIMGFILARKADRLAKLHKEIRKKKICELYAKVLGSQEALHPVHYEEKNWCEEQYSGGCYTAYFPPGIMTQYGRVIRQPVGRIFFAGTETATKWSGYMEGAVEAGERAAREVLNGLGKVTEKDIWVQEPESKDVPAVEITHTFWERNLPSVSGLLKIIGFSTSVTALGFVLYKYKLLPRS

[6] = target: T3, Amine oxidase [flavin-containing] B (Homo sapiens, UniProt P27338); test: biochemical; assay type: cell-based
T3 sequence (P27338 whole entry): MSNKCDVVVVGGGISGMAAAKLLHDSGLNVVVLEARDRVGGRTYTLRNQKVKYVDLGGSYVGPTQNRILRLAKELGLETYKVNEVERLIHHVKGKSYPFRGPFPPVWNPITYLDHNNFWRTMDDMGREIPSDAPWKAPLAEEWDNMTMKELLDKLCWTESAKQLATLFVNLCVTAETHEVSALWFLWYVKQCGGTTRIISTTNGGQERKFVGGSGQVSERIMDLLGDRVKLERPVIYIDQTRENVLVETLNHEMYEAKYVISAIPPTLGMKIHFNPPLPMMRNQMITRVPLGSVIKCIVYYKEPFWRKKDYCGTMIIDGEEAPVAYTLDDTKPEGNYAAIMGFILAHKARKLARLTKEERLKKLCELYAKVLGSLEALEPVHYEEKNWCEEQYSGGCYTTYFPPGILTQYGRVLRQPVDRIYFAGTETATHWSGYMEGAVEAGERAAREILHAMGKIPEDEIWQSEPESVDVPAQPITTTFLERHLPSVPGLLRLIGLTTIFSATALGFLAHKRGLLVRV

Homo sapiens = organism: Homo sapiens; test: Selectivity index, ratio of IC50 for recombinant human MAO-B to IC50 for recombinant human MAO-A

Sequence of Acetylcholinesterase (Electrophorus electricus, UniProt O42275) (O42275 whole entry): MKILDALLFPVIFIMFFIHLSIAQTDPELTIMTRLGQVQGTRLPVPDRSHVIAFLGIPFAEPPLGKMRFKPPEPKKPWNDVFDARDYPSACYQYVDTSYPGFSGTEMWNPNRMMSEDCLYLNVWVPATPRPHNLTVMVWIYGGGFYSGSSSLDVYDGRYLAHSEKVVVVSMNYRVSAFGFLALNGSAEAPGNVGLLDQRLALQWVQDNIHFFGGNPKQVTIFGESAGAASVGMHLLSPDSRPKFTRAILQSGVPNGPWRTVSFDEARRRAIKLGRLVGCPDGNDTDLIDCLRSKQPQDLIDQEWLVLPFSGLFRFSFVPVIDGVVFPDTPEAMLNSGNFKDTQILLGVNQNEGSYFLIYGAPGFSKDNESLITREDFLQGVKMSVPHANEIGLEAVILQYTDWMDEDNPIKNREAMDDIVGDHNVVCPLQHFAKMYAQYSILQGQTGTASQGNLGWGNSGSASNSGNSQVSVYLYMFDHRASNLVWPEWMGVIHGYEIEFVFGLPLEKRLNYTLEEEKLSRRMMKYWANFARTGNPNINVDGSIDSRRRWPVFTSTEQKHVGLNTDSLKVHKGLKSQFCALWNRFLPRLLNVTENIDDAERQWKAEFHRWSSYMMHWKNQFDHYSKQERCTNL
Sequence of Cholinesterase (P81908 whole entry): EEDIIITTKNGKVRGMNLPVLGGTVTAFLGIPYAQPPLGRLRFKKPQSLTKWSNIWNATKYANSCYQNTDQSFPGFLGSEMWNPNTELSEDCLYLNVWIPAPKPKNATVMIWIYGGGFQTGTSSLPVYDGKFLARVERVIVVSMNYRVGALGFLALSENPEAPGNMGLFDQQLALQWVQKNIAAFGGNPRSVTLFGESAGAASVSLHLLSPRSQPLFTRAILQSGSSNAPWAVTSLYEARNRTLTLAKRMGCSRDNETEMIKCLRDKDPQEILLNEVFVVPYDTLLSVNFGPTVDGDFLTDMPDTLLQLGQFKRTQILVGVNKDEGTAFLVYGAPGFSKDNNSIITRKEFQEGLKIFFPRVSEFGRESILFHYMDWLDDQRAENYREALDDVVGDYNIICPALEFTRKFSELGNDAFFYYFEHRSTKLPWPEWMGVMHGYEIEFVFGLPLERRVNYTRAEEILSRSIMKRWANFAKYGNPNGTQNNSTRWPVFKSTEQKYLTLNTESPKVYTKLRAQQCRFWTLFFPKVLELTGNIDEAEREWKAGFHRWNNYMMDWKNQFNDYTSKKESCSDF

Compound: O=C1CCc2ccc(OCCCCCN3CCN(Cc4ccccc4)CC3)cc2N1
- Ratio IC50 (Rattus norvegicus): 1.9
- IC50 (Acetylcholinesterase [1]): 10 µM
- IC50 (Cholinesterase): 12.7 µM
- IC50 (Acetylcholinesterase [2]): 15.7 µM
- IC50 [3]: 29.6 µM
- Ratio IC50 [4]: 1.3
- IC50 [5]: 2.4 µM
- IC50 [6]: 6.5 µM
- Ratio IC50 (Homo sapiens): 2.7

Compound: CCN(CC)CCCOc1ccc2c(c1)NC(=O)CC2
- Ratio IC50 (Rattus norvegicus): 1.1
- IC50 (Acetylcholinesterase [1]): 11.2 µM
- IC50 (Cholinesterase): 29.7 µM
- IC50 (Acetylcholinesterase [2]): 19.2 µM
- IC50 [3]: 20.5 µM
- Ratio IC50 [4]: 2.7
- IC50 [5]: 8.4 µM
- IC50 [6]: 18.6 µM
- Ratio IC50 (Homo sapiens): 2.2

Compound: O=C1CCc2ccc(OCCCCCCN3CCCC3)cc2N1
- Ratio IC50 (Rattus norvegicus): 2.5
- IC50 (Acetylcholinesterase [1]): 2.6 µM
- IC50 (Cholinesterase): 0.87 µM
- IC50 (Acetylcholinesterase [2]): 3.4 µM
- IC50 [3]: 8.5 µM
- Ratio IC50 [4]: 0.33
- IC50 [5]: 1.3 µM
- IC50 [6]: 3.5 µM
- Ratio IC50 (Homo sapiens): 2.8

Compound: O=C1CCc2ccc(OCCCCCN3CCN(c4ccccn4)CC3)cc2N1
- Ratio IC50 (Rattus norvegicus): 1.6
- IC50 (Acetylcholinesterase [1]): 15.6 µM
- IC50 (Cholinesterase): 6.2 µM
- IC50 (Acetylcholinesterase [2]): 28.4 µM
- IC50 [3]: 44.6 µM
- Ratio IC50 [4]: 0.4
- IC50 [5]: 13 µM
- IC50 [6]: 20.3 µM
- Ratio IC50 (Homo sapiens): 1.6

Compound: O=C1CCc2ccc(OCCCCN3CCN(c4ccccn4)CC3)cc2N1
- Ratio IC50 (Rattus norvegicus): 1.9
- IC50 (Acetylcholinesterase [1]): 13.8 µM
- IC50 (Cholinesterase): 8.4 µM
- IC50 (Acetylcholinesterase [2]): 21 µM
- IC50 [3]: 40 µM
- Ratio IC50 [4]: 0.6
- IC50 [5]: 6.9 µM
- IC50 [6]: 10.1 µM
- Ratio IC50 (Homo sapiens): 1.5

Compound: O=C1CCc2ccc(OCCCCCCN3CCc4ccccc4C3)cc2N1
- Ratio IC50 (Rattus norvegicus): 1.1
- IC50 (Acetylcholinesterase [1]): 8.2 µM
- IC50 (Cholinesterase): 1.2 µM
- IC50 (Acetylcholinesterase [2]): 10.8 µM
- IC50 [3]: 11.7 µM
- Ratio IC50 [4]: 0.1
- IC50 [5]: 3.4 µM
- IC50 [6]: 4.4 µM
- Ratio IC50 (Homo sapiens): 1.3

Compound: O=C1CCc2ccc(OCCCCN3CCN(Cc4ccccc4)CC3)cc2N1
- Ratio IC50 (Rattus norvegicus): 2.3
- IC50 (Acetylcholinesterase [1]): 6 µM
- IC50 (Cholinesterase): 10.7 µM
- IC50 (Acetylcholinesterase [2]): 13.7 µM
- IC50 [3]: 31.6 µM
- Ratio IC50 [4]: 1.8
- IC50 [5]: 7.4 µM
- IC50 [6]: 9.4 µM
- Ratio IC50 (Homo sapiens): 1.3

Compound: O=C1CCc2ccc(OCCCN3CCc4ccccc4C3)cc2N1
- Ratio IC50 (Rattus norvegicus): 0.8
- IC50 (Acetylcholinesterase [1]): 13.3 µM
- IC50 (Cholinesterase): 5.5 µM
- IC50 (Acetylcholinesterase [2]): 15.5 µM
- IC50 [3]: 12.6 µM
- Ratio IC50 [4]: 0.4
- IC50 [5]: 8.6 µM
- IC50 [6]: 18.8 µM
- Ratio IC50 (Homo sapiens): 2.2

Compound: O=C1CCc2ccc(OCCCCCN3CCc4ccccc4C3)cc2N1
- Ratio IC50 (Rattus norvegicus): 1.4
- IC50 (Acetylcholinesterase [1]): 9.1 µM
- IC50 (Cholinesterase): 0.9 µM
- IC50 (Acetylcholinesterase [2]): 7.8 µM
- IC50 [3]: 11.2 µM
- Ratio IC50 [4]: 0.1
- IC50 [5]: 4.6 µM
- IC50 [6]: 5.9 µM
- Ratio IC50 (Homo sapiens): 1.3

Compound: O=C1CCc2ccc(OCCCCN3CCc4ccccc4C3)cc2N1
- Ratio IC50 (Rattus norvegicus): 0.7
- IC50 (Acetylcholinesterase [1]): 10.1 µM
- IC50 (Cholinesterase): 3.8 µM
- IC50 (Acetylcholinesterase [2]): 18.2 µM
- IC50 [3]: 12.4 µM
- Ratio IC50 [4]: 0.4
- IC50 [5]: 4.9 µM
- IC50 [6]: 6.9 µM
- Ratio IC50 (Homo sapiens): 1.4

Compound: O=C1CCc2ccc(OCCCN3CCN(c4ccccn4)CC3)cc2N1
- Ratio IC50 (Rattus norvegicus): 2
- IC50 (Acetylcholinesterase [1]): 9.6 µM
- IC50 (Cholinesterase): 14.4 µM
- IC50 (Acetylcholinesterase [2]): 20 µM
- IC50 [3]: 39 µM
- Ratio IC50 [4]: 1.5
- IC50 [5]: 1.1 µM
- IC50 [6]: 18 µM
- Ratio IC50 (Homo sapiens): 17.1

Compound: CC(C)N1CCN(CCCCCOc2ccc3c(c2)NC(=O)CC3)CC1
- Ratio IC50 (Rattus norvegicus): 0.9
- IC50 (Acetylcholinesterase [1]): 0.9 µM
- IC50 (Cholinesterase): 3.2 µM
- IC50 (Acetylcholinesterase [2]): 3.2 µM
- IC50 [3]: 2.7 µM
- Ratio IC50 [4]: 3.5
- IC50 [5]: 8.2 µM
- IC50 [6]: 8.1 µM
- Ratio IC50 (Homo sapiens): 1

Compound: CC(C)N1CCN(CCCOc2ccc3c(c2)NC(=O)CC3)CC1
- Ratio IC50 (Rattus norvegicus): 0.7
- IC50 (Acetylcholinesterase [1]): 6.2 µM
- IC50 (Cholinesterase): 20 µM
- IC50 (Acetylcholinesterase [2]): 14 µM
- IC50 [3]: 10.2 µM
- Ratio IC50 [4]: 3.3
- IC50 [5]: 9.4 µM
- IC50 [6]: 26.1 µM
- Ratio IC50 (Homo sapiens): 2.8

Compound: COc1cc2c(cc1OC)C(=O)C(CC1CCN(Cc3ccccc3)CC1)C2 (stereo not drawn) [DONEPEZIL]
- IC50 [3]: 4.42 µM
